{"source": "paper PMC9660540", "about": "(Clinical Cancer Research, 2022)", "key": {"[1]": {"assay": "Causally related adverse events, phase Ia/Ib study in patients with solid tumors", "type": "in vivo, human", "method_in_brief": "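Expansion cohorts received nanosuspension at 100 mg once daily. The safety set was all patients given ≥1 dose, classified by the treatment actually received. Treatment was delayed or reduced for grade ≥3 or clinically significant nonhematologic toxicity.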"}, "[2]": {"assay": "Plasma pharmacokinetics of AZD4635 and active metabolite in patients", "type": "in vivo, human", "conditions": "for half-life: plasma, oral"}}}
{"smiles": "Cc1cc(-c2nnc(N)nc2-c2ccc(F)cc2)cc(Cl)n1", "note": "[AZD4635]", "values": [{"measurement": "Causally related AE grade ≥3: Abdominal pain", "setting": "[1]; Other Post-IO", "result": "0 n (%)"}, {"measurement": "Causally related AE grade ≥3: Anemia", "setting": "[1]; Other Post-IO", "result": "1 (4.8) n (%)"}, {"measurement": "Causally related AE grade ≥3: Arthralgia", "setting": "[1]; Other Post-IO", "result": "0 n (%)"}, {"measurement": "Causally related AE grade ≥3: Blood creatinine increased", "setting": "[1]; Other Post-IO", "result": "0 n (%)"}, {"measurement": "Causally related AE grade ≥3: CRP increased", "setting": "[1]; Other Post-IO", "result": "0 n (%)"}, {"measurement": "Causally related AE grade ≥3: Dermatitis psoriasiform", "setting": "[1]; Other Post-IO", "result": "0 n (%)"}, {"measurement": "Causally related AE grade ≥3: Diarrhea", "setting": "[1]; Other Post-IO", "result": "0 n (%)"}, {"measurement": "Causally related AE grade ≥3: Dizziness", "setting": "[1]; Other Post-IO", "result": "0 n (%)"}, {"measurement": "Causally related AE grade ≥3: Dyspnea", "setting": "[1]; Other Post-IO", "result": "1 (4.8) n (%)"}, {"measurement": "Causally related AE grade ≥3: Fatigue", "setting": "[1]; Other Post-IO", "result": "1 (4.8) n (%)"}, {"measurement": "Causally related AE grade ≥3: Headache", "setting": "[1]; Other Post-IO", "result": "0 n (%)"}, {"measurement": "Causally related AE grade ≥3: Hyperglycemia", "setting": "[1]; Other Post-IO", "result": "0 n (%)"}, {"measurement": "Causally related AE grade ≥3: Hypertension", "setting": "[1]; Other Post-IO", "result": "0 n (%)"}, {"measurement": "Causally related AE grade ≥3: Hypophosphatemia", "setting": "[1]; Other Post-IO", "result": "0 n (%)"}, {"measurement": "Causally related AE grade ≥3: Insomnia", "setting": "[1]; Other Post-IO", "result": "0 n (%)"}, {"measurement": "Causally related AE grade ≥3: Lipase increased", "setting": "[1]; Other Post-IO", "result": "0 n (%)"}, {"measurement": "Causally related AE grade ≥3: Lymphocyte count decreased", "setting": "[1]; Other Post-IO", "result": "1 (4.8) n (%)"}, {"measurement": "Causally related AE grade ≥3: Myositis", "setting": "[1]; Other Post-IO", "result": "0 n (%)"}, {"measurement": "Causally related AE grade ≥3: Nausea", "setting": "[1]; Other Post-IO", "result": "0 n (%)"}, {"measurement": "Causally related AE grade ≥3: Neutrophil count decreased", "setting": "[1]; Other Post-IO", "result": "0 n (%)"}, {"measurement": "Causally related AE grade ≥3: Obliterative bronchiolitis", "setting": "[1]; Other Post-IO", "result": "0 n (%)"}, {"measurement": "Causally related AE grade ≥3: Rash", "setting": "[1]; Other Post-IO", "result": "0 n (%)"}, {"measurement": "Causally related AE grade ≥3: Sudden death", "setting": "[1]; Other Post-IO", "result": "0 n (%)"}, {"measurement": "Causally related AE grade ≥3: Type I diabetes mellitus", "setting": "[1]; Other Post-IO", "result": "0 n (%)"}, {"measurement": "Causally related AE grade ≥3: Vomiting", "setting": "[1]; Other Post-IO", "result": "0 n (%)"}, {"measurement": "≥Grade 3 causally related AE", "setting": "[1]; Other Post-IO", "result": "1 (4.8) n (%)"}, {"measurement": "Causally related AE grade ≥3: ALT increased", "setting": "[1]; Total", "result": "0 n (%)"}, {"measurement": "Causally related AE grade ≥3: Abdominal pain", "setting": "[1]; Total", "result": "2 (1.4) n (%)"}, {"measurement": "Causally related AE grade ≥3: Anemia", "setting": "[1]; Total", "result": "4 (2.7) n (%)"}, {"measurement": "Causally related AE grade ≥3: Arthralgia", "setting": "[1]; Total", "result": "1 (0.7) n (%)"}, {"measurement": "Causally related AE grade ≥3: Blood creatinine increased", "setting": "[1]; Total", "result": "0 n (%)"}, {"measurement": "Causally related AE grade ≥3: CRP increased", "setting": "[1]; Total", "result": "1 (0.7) n (%)"}, {"measurement": "Causally related AE grade ≥3: Dermatitis psoriasiform", "setting": "[1]; Total", "result": "0 n (%)"}, {"measurement": "Causally related AE grade ≥3: Diarrhea", "setting": "[1]; Total", "result": "1 (0.7) n (%)"}, {"measurement": "Causally related AE grade ≥3: Dizziness", "setting": "[1]; Total", "result": "0 n (%)"}, {"measurement": "Causally related AE grade ≥3: Dyspnea", "setting": "[1]; Total", "result": "1 (0.7) n (%)"}, {"measurement": "Causally related AE grade ≥3: Fatigue", "setting": "[1]; Total", "result": "6 (4.1) n (%)"}, {"measurement": "Causally related AE grade ≥3: Headache", "setting": "[1]; Total", "result": "1 (0.7) n (%)"}, {"measurement": "Causally related AE grade ≥3: Hyperglycemia", "setting": "[1]; Total", "result": "0 n (%)"}, {"measurement": "Causally related AE grade ≥3: Hypertension", "setting": "[1]; Total", "result": "2 (1.4) n (%)"}, {"measurement": "Causally related AE grade ≥3: Hypophosphatemia", "setting": "[1]; Total", "result": "0 n (%)"}, {"measurement": "Causally related AE grade ≥3: Insomnia", "setting": "[1]; Total", "result": "1 (0.7) n (%)"}, {"measurement": "Causally related AE grade ≥3: Lipase increased", "setting": "[1]; Total", "result": "0 n (%)"}, {"measurement": "Causally related AE grade ≥3: Lymphocyte count decreased", "setting": "[1]; Total", "result": "1 (0.7) n (%)"}, {"measurement": "Causally related AE grade ≥3: Myositis", "setting": "[1]; Total", "result": "0 n (%)"}, {"measurement": "Causally related AE grade ≥3: Nausea", "setting": "[1]; Total", "result": "1 (0.7) n (%)"}, {"measurement": "Causally related AE grade ≥3: Neutrophil count decreased", "setting": "[1]; Total", "result": "0 n (%)"}, {"measurement": "Causally related AE grade ≥3: Obliterative bronchiolitis", "setting": "[1]; Total", "result": "0 n (%)"}, {"measurement": "Causally related AE grade ≥3: Rash", "setting": "[1]; Total", "result": "0 n (%)"}, {"measurement": "Causally related AE grade ≥3: Sudden death", "setting": "[1]; Total", "result": "1 (0.7) n (%)"}, {"measurement": "Causally related AE grade ≥3: Type I diabetes mellitus", "setting": "[1]; Total", "result": "0 n (%)"}, {"measurement": "Causally related AE grade ≥3: Vomiting", "setting": "[1]; Total", "result": "2 (1.4) n (%)"}, {"measurement": "≥Grade 3 causally related AE", "setting": "[1]; Total", "result": "19 (12.9) n (%)"}, {"measurement": "Treatment-related AEs of grade 3 or greater severity, patients", "setting": "[1]; all tumor cohorts", "result": 12.9, "unit": "%"}, {"measurement": "Causally related AE grade ≥3: ALT increased", "setting": "[1]; mCRPC IO-naïve", "result": "0 n (%)"}, {"measurement": "Causally related AE grade ≥3: Abdominal pain", "setting": "[1]; mCRPC IO-naïve", "result": "1 (1.5) n (%)"}, {"measurement": "Causally related AE grade ≥3: Anemia", "setting": "[1]; mCRPC IO-naïve", "result": "3 (4.6) n (%)"}, {"measurement": "Causally related AE grade ≥3: Arthralgia", "setting": "[1]; mCRPC IO-naïve", "result": "1 (1.5) n (%)"}, {"measurement": "Causally related AE grade ≥3: Blood creatinine increased", "setting": "[1]; mCRPC IO-naïve", "result": "0 n (%)"}, {"measurement": "Causally related AE grade ≥3: CRP increased", "setting": "[1]; mCRPC IO-naïve", "result": "1 (1.5) n (%)"}, {"measurement": "Causally related AE grade ≥3: Dermatitis psoriasiform", "setting": "[1]; mCRPC IO-naïve", "result": "0 n (%)"}, {"measurement": "Causally related AE grade ≥3: Diarrhea", "setting": "[1]; mCRPC IO-naïve", "result": "0 n (%)"}, {"measurement": "Causally related AE grade ≥3: Dizziness", "setting": "[1]; mCRPC IO-naïve", "result": "0 n (%)"}, {"measurement": "Causally related AE grade ≥3: Dyspnea", "setting": "[1]; mCRPC IO-naïve", "result": "0 n (%)"}, {"measurement": "Causally related AE grade ≥3: Fatigue", "setting": "[1]; mCRPC IO-naïve", "result": "1 (1.5) n (%)"}, {"measurement": "Causally related AE grade ≥3: Headache", "setting": "[1]; mCRPC IO-naïve", "result": "1 (1.5) n (%)"}, {"measurement": "Causally related AE grade ≥3: Hyperglycemia", "setting": "[1]; mCRPC IO-naïve", "result": "0 n (%)"}, {"measurement": "Causally related AE grade ≥3: Hypertension", "setting": "[1]; mCRPC IO-naïve", "result": "0 n (%)"}, {"measurement": "Causally related AE grade ≥3: Hypophosphatemia", "setting": "[1]; mCRPC IO-naïve", "result": "0 n (%)"}, {"measurement": "Causally related AE grade ≥3: Insomnia", "setting": "[1]; mCRPC IO-naïve", "result": "1 (1.5) n (%)"}, {"measurement": "Causally related AE grade ≥3: Lipase increased", "setting": "[1]; mCRPC IO-naïve", "result": "0 n (%)"}, {"measurement": "Causally related AE grade ≥3: Lymphocyte count decreased", "setting": "[1]; mCRPC IO-naïve", "result": "0 n (%)"}, {"measurement": "Causally related AE grade ≥3: Myositis", "setting": "[1]; mCRPC IO-naïve", "result": "0 n (%)"}, {"measurement": "Causally related AE grade ≥3: Nausea", "setting": "[1]; mCRPC IO-naïve", "result": "1 (1.5) n (%)"}, {"measurement": "Causally related AE grade ≥3: Neutrophil count decreased", "setting": "[1]; mCRPC IO-naïve", "result": "0 n (%)"}, {"measurement": "Causally related AE grade ≥3: Obliterative bronchiolitis", "setting": "[1]; mCRPC IO-naïve", "result": "0 n (%)"}, {"measurement": "Causally related AE grade ≥3: Rash", "setting": "[1]; mCRPC IO-naïve", "result": "0 n (%)"}, {"measurement": "Causally related AE grade ≥3: Sudden death", "setting": "[1]; mCRPC IO-naïve", "result": "0 n (%)"}, {"measurement": "Causally related AE grade ≥3: Type I diabetes mellitus", "setting": "[1]; mCRPC IO-naïve", "result": "0 n (%)"}, {"measurement": "Causally related AE grade ≥3: Vomiting", "setting": "[1]; mCRPC IO-naïve", "result": "1 (1.5) n (%)"}, {"measurement": "≥Grade 3 causally related AE", "setting": "[1]; mCRPC IO-naïve", "result": "9 (13.8) n (%)"}, {"measurement": "Tolerability", "setting": "[1]; monotherapy and in combination with durvalumab, all patients", "result": "well tolerated"}, {"measurement": "Accumulation in exposure (Cmax and AUC)", "setting": "[2]; following multiple dosing", "result": "minimal accumulation"}, {"measurement": "PK profile", "setting": "[2]; human, in vivo", "result": "linear and dose-proportional"}, {"measurement": "half-life", "setting": "[2]; human, median t1/2, after a single dose, across doses", "result": "7.92 to 14.5", "unit": "h"}, {"measurement": "half-life", "setting": "[2]; human, t1/2, overall (range, 11–24 hours)", "result": "~14", "unit": "h"}]}
